Holding throughout (type): cell-based
Series [1] deals with Nuclear receptor subfamily 1 group I member 3 (Mus musculus, UniProt O35627, T350M). The experiment in a line: Enhancement of steroid receptor coactivator 1 binding to mouse CAR T350M mutant […] at 10 uM by yeast two-hybrid assay. In a few lines:
(§1)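 Yeast two-hybrid: yeast expressing wild-type or mutant mouse CAR LBD plus SRC-1 or NCoR, selected on SD medium lacking Leu and Trp. Pooled colonies treated with DMSO or test chemical for 3.5 h. β-Galactosidase normalized to cell density. SRC-1 reference: wild-type + DMSO = 100. NCoR reference: 10 µM androstenol = 100. Mean ± SD, two independent determinations, each in triplicate.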

The target of series [2] is T1, Nuclear receptor subfamily 1 group I member 3 (Mus musculus, UniProt O35627, Y336A). The experiment in a line: Enhancement of steroid receptor coactivator 1 binding to mouse CAR Y336A mutant […] at 10 uM by yeast two-hybrid assay. In a few lines:
as §1

The target of series [3] is T2, Nuclear receptor subfamily 1 group I member 3 (Mus musculus, UniProt O35627, N175A). The experiment in a line: Decrease in steroid receptor co-activator 1 binding to mouse CAR N175A mutant […] at 1 uM by yeast two-hybrid assay. The settings on record: read-out: Activity. The gist of the method:
(§2)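 Yeast expressing wild-type or mutant mouse CAR LBD plus SRC-1, selected on SD plates lacking leucine and tryptophan. Pooled colonies treated with DMSO or compound for 3.5 h. β-Galactosidase activity normalized to cell density. Reference is wild-type CAR + SRC-1 with DMSO (=100). Mean ± SD of two independent determinations, each in triplicate.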

In series [4] the target is T3, Nuclear receptor subfamily 1 group I member 3 (Mus musculus, UniProt O35627, F171A). Nature of the series: Effect on steroid receptor co-activator 1 binding to mouse CAR F171A mutant […] at 1 uM by yeast two-hybrid assay. The settings on record: read-out: Activity. In a few lines: as §2
Series [5] has as its target T4, Nuclear receptor subfamily 1 group I member 3 (Mus musculus, UniProt O35627, H213A). The experiment in a line: Activation of mouse CAR H213A mutant expressed in HEK293 cells at 1 uM by mammalian one-hybrid assay. The settings on record: hek293, 1 µM. In a few lines: (§3)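 GAL4 DBD fused to mouse CAR LBD (residues 118-358), wild type or point mutant, cotransfected with UASx4-tk-luc reporter and pCMVβ into HEK293 cells. Cells cultured with DMSO (0.1% v/v) or compound (final 1, 2 or 10 µM). Lysed 24 h post-transfection. Luciferase normalized to β-galactosidase, expressed relative to empty GAL4 vector (=1.0). Mean ± SD, three independent experiments.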

Series [6] has as its target Nuclear receptor subfamily 1 group I member 3 (Mus musculus, UniProt O35627, T350A). The experiment in a line: Effect on nuclear co-repressor receptor binding to mouse CAR T350A mutant […] at 1 uM by yeast two-hybrid assay. Conditions: read-out: Activity. The gist of the method:
(§4)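 Yeast expressing wild-type or mutant mouse CAR LBD plus NCoR, selected on SD plates lacking leucine and tryptophan. Pooled colonies treated with DMSO or compound for 3.5 h. β-Galactosidase activity normalized to cell density. Reference is 10 µM androstenol (=100). Mean ± SD of two independent determinations, each in triplicate.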

In series [7] the target is T5, Nuclear receptor subfamily 1 group I member 3 (Mus musculus, UniProt O35627, L212A). The experiment in a line: Decrease in mouse CAR L212A mutant activation expressed in HEK293 cells at 10 uM by mammalian one-hybrid assay. The settings on record: read-out: Activity. The gist of the method: as §3
The target in series [8] is T3, Nuclear receptor subfamily 1 group I member 3. The experiment in a line: Decrease in nuclear co-repressor receptor binding to mouse CAR F171A mutant […] at 10 uM by yeast two-hybrid assay. Conditions: read-out: Activity. The gist of the method: as §4
The target in series [9] is Nuclear receptor subfamily 1 group I member 3 (Mus musculus, UniProt O35627, S251L). Nature of the series: Decrease in mouse CAR S251L mutant activation expressed in HEK293 cells at 2 uM by mammalian one-hybrid assay. The settings on record: read-out: Activity. In a few lines:
(§5)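 GAL4-DBD fused to mouse CAR LBD (residues 118-358), wild-type or point mutant, cotransfected with UASx4-tk-luc reporter and pCMVβ into HEK293 cells. Cells were exposed to final 1 µM, 2 µM or 10 µM test chemical, or 0.1% v/v DMSO, for 24 h after transfection. Luciferase was normalized to β-galactosidase and set against empty GAL4 vector (=1.0). Mean ± standard deviation, three independent experiments.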

For series [10], the target named is T1, Nuclear receptor subfamily 1 group I member 3. Nature of the series: Decrease in nuclear co-repressor receptor binding to mouse CAR Y336A mutant […] at 2 uM by yeast two-hybrid assay. The settings on record: read-out: Activity. In a few lines:
as §1

Series [11] deals with T2, Nuclear receptor subfamily 1 group I member 3. The experiment in a line: Decrease in nuclear co-repressor receptor binding to mouse CAR N175A mutant […] at 2 uM by yeast two-hybrid assay. The settings on record: read-out: Activity. The gist of the method: as §1
Series [12] has as its target T4, Nuclear receptor subfamily 1 group I member 3. The experiment in a line: Enhancement of nuclear co-repressor receptor binding to mouse CAR H213A mutant […] at 2 uM by yeast two-hybrid assay. In a few lines:
as §1

Series [13] deals with T2, Nuclear receptor subfamily 1 group I member 3. Nature of the series: Decrease in mouse CAR N175A mutant activation expressed in HEK293 cells at 2 uM by mammalian one-hybrid assay. Conditions: read-out: Activity. The gist of the method:
as §5

Series [14] concerns the target Nuclear receptor subfamily 1 group I member 3 (Mus musculus, UniProt O35627, F171L). Nature of the series: Effect on steroid receptor co-activator 1 binding to mouse CAR F171L mutant […] at 2 uM by yeast two-hybrid assay. The settings on record: read-out: Activity. In a few lines: as §1
In series [15] the target is Nuclear receptor subfamily 1 group I member 3 (Mus musculus, UniProt O35627, I252L). Nature of the series: Effect on steroid receptor coactivator 1 binding to mouse CAR I252L mutant […] at 2 uM by yeast two-hybrid assay. The settings on record: read-out: Activity. In a few lines: as §1
Series [16] deals with T5, Nuclear receptor subfamily 1 group I member 3. The experiment in a line: Decrease in nuclear co-repressor receptor binding to mouse CAR L212A mutant […] at 2 uM by yeast two-hybrid assay. Conditions: read-out: Activity. In a few lines: as §1
The target in series [17] is T4, Nuclear receptor subfamily 1 group I member 3. The experiment in a line: Effect on steroid receptor co-activator 1 binding to mouse CAR H213A mutant […] at 2 uM by yeast two-hybrid assay. The settings on record: read-out: Activity. In a few lines:
as §1

Results on 4 molecules are retold here after ChEMBL document CHEMBL1152300, “Ligand specificity of constitutive androstane receptor as probed by induced-fit docking and mutagenesis” (J Med Chem, 2008).

T4 sequence (O35627 whole entry H213A, the tested form may be a part): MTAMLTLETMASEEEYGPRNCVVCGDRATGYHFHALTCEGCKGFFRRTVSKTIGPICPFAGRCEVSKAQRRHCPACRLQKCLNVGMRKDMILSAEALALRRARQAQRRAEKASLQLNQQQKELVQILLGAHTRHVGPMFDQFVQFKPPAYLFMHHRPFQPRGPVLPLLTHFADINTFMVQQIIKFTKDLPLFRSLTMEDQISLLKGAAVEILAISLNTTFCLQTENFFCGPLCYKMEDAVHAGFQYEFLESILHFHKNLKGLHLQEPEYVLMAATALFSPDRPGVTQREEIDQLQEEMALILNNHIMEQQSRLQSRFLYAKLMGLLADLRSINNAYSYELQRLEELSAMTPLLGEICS
T2 sequence (O35627 whole entry N175A, the tested form may be a part): as the sequence (O35627 whole entry H213A, the tested form may be a part) above, with N175A, A213H counted along it
T5 sequence (O35627 whole entry L212A): as the sequence (O35627 whole entry H213A, the tested form may be a part) above, with L212A, A213H counted along it
T1 sequence (O35627 whole entry Y336A): as the sequence (O35627 whole entry H213A, the tested form may be a part) above, with A213H, Y336A counted along it
T3 sequence (O35627 whole entry F171A, the tested form may be a part): as the sequence (O35627 whole entry H213A, the tested form may be a part) above, with F171A, A213H counted along it
Chain of Nuclear receptor subfamily 1 group I member 3 (Mus musculus, UniProt O35627, T350A) (O35627 whole entry T350A, the tested form may be a part): as the sequence (O35627 whole entry H213A, the tested form may be a part) above, with A213H, T350A counted along it
Chain of Nuclear receptor subfamily 1 group I member 3 (Mus musculus, UniProt O35627, F171L) (O35627 whole entry F171L): as the sequence (O35627 whole entry H213A, the tested form may be a part) above, with F171L, A213H counted along it
Chain of Nuclear receptor subfamily 1 group I member 3 (Mus musculus, UniProt O35627, I252L) (O35627 whole entry I252L): as the sequence (O35627 whole entry H213A, the tested form may be a part) above, with A213H, I252L counted along it
Chain of Nuclear receptor subfamily 1 group I member 3 (Mus musculus, UniProt O35627, T350M) (O35627 whole entry T350M, the tested form may be a part): as the sequence (O35627 whole entry H213A, the tested form may be a part) above, with A213H, T350M counted along it
Chain of Nuclear receptor subfamily 1 group I member 3 (Mus musculus, UniProt O35627, S251L) (O35627 whole entry S251L, the tested form may be a part): as the sequence (O35627 whole entry H213A, the tested form may be a part) above, with A213H, S251L counted along it

`COc1ccccc1CC(CC(=O)Cc1ccccc1)OC` (configuration not stated): the Activity in [1] was more than 50%; in series [2] it was more than 150%.
In the case of `Clc1cnc(Oc2ccc(Oc3ncc(Cl)cc3Cl)cc2)c(Cl)c1`, the inhibition at 1 µM in series [3] is not below 50%. In addition, the activity at 1 µM in [4] and in [6] was less than 50% throughout. Moreover, the Activity in series [5] is on record as 50%.
With `C[C@]12CC[C@@H](O)C[C@@H]1CC[C@@H]1[C@@H]2CC[C@]2(C)C=CC[C@@H]12` [ANDROSTENOL], the inhibition at 10 µM is 50% in series [7] and not below 50% in [8].
In the case of `Clc1ccccc1C(c1ccccc1)(c1ccccc1)n1ccnc1` [CLOTRIMAZOLE], the inhibition at 2 µM was less than 50% in [9]; not below 50% in series [10]; less than 50% in series [11]; 50% in series [13]; not below 50% in [16]. Besides, the Activity in [12] is recorded as more than 150%. Also, the activity at 2 µM was not below 50% in series [14], less than 50% in [15] and less than 50% in series [17].
